The nature of data set [1]: Bioavailability in rat at 3 mg/kg, […]. The format is ADME, organism-based. To be noted: in vivo. The method in brief: (§1)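 Rat PK with paired iv and oral dosing, vehicle 2% Vitamin E TPGS. Clearance and Vss from the iv arm; oral bioavailability F from comparing exposure after oral and iv doses.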
In data set [2] the test system is Rattus norvegicus. The experiment in a line: Volume of distribution at steady state in rat at 5 mg/kg, po. The following applies: in vivo. Further details: dose 5 mg/kg, route oral. The data set is classed as ADME, organism-based. Put shortly: (§2)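 Rat pharmacokinetics: compounds given iv (1 or 3 mg/kg) and po (5 or 10 mg/kg) in 2% Vitamin E TPGS (tocopheryl polyethylene glycol 1000 succinate). Plasma sampled over 24 h for Cmax, Tmax, AUC0–24 h, T1/2, clearance, Vss and oral bioavailability. Brain to plasma ratio also measured.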

Data set [3] can be described thus: Clearance in rat at 3 mg/kg, iv. The data set is classed as ADME, organism-based. The following applies: in vivo. Details: dose 3 mg/kg, route intravenous. The method in brief: as §1
The target of data set [4] is T1, Corticotropin-releasing factor receptor 1 (Homo sapiens, UniProt P34998).
T1 sequence (P34998 whole entry): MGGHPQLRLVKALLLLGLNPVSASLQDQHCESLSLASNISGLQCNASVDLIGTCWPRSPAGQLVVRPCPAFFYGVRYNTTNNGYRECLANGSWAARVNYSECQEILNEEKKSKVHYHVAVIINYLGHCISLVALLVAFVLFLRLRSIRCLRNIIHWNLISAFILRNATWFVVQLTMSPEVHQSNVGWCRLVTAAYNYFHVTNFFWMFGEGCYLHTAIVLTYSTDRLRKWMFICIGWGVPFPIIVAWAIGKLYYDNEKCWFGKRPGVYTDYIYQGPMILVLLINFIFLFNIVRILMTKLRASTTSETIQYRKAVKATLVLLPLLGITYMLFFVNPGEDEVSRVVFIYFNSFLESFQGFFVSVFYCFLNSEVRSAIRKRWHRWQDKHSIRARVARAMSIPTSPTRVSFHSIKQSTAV
The experiment in a line: Displacement of [125I]-sauvagine from human CRF-1 receptor expressed in human IMR-32 cells after 2 hrs by scintillation counting. The format is cell-based. The method in brief: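 Competition binding against 125I-sauvagine on membrane preparations from IMR-32 human neuroblastoma cells, which express CRF-1 endogenously. Modified from a published method.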
For orientation: Displacement assays read how much labelled ligand stays bound in the presence of the test substance.

The nature of data set [5]: Ratio of drug level in brain to plasma of rat at 3 mg/kg, iv. The format is ADME, organism-based. Details: dose 3 mg/kg, route intravenous. The following applies: read-out: BPR. Put shortly: as §2
A short description of data set [6]: Half life in rat at 5 mg/kg, po. To be noted: in vivo. Further details: dose 5 mg/kg, route oral. The data set is classed as ADME, organism-based.
Data set [7] in a line: Cmax in rat at 5 mg/kg, po. To be noted: in vivo. The format is ADME, organism-based. Further details: dose 5 mg/kg, route oral.
Data set [8] in a line: Half life in rat at 3 mg/kg, iv. The format is ADME, organism-based. Details: dose 3 mg/kg, route intravenous. The following applies: in vivo. Put shortly:
(§3)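 Rat PK, intravenous arm of a paired iv/po study. Dosed in 2% Vitamin E TPGS (tocopheryl polyethylene glycol 1000 succinate). Parameters derived from plasma: Cmax, AUC0–24 h, terminal T1/2.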

Data set [9] in a line: Oral bioavailability in rat at 5 mg/kg. The format is ADME, organism-based. The following applies: in vivo. The method in brief:
as §2

A short description of data set [10]: Tmax in rat at 5 mg/kg, po. The data set is classed as ADME, organism-based. Details: dose 5 mg/kg, route oral. To be noted: in vivo. Put shortly:
as §2

Data set [11] can be described thus: Volume of distribution at steady state in rat at 3 mg/kg, iv. The data set is classed as ADME, organism-based. Further details: dose 3 mg/kg, route intravenous. To be noted: in vivo, read-out: Vdss. The method in brief:
as §2

A short description of data set [12]: Half life in rat microsomes. The format is ADME, Microsome. Put shortly: (§4)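 Stability in human or rat liver microsomes; half-life (T1/2, min) of compound turnover reported.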
Data set [13] can be described thus: Cmax in rat at 3 mg/kg, iv. The format is ADME, organism-based. Details: dose 3 mg/kg, route intravenous. The following applies: in vivo. The method in brief:
as §3

Data set [14] can be described thus: Tmax in rat at 3 mg/kg, iv. The following applies: in vivo. The format is ADME, organism-based. Further details: dose 3 mg/kg, route intravenous. The method in brief:
as §2

Data set [15] in a line: AUC (0 to 24 hrs) in rat at 5 mg/kg, po. The format is ADME, organism-based. Details: time < 24 hr, dose 5 mg/kg, route oral. The following applies: plasma.
Data set [16] in a line: Half life in human microsomes. The data set is classed as ADME, Microsome. The method in brief: as §4
A short description of data set [17]: Clearance in rat at 5 mg/kg, po. The format is ADME, organism-based. Details: dose 5 mg/kg, route oral. To be noted: in vivo.
Data set [18] in a line: Ratio of drug level in brain to plasma of rat at 5 mg/kg, po. The following applies: read-out: BPR. Further details: dose 5 mg/kg, route oral. The format is ADME, organism-based. The method in brief: as §2
Data set [19] can be described thus: AUC (0 to 24 hrs) in rat at 3 mg/kg, iv. The format is ADME, organism-based. To be noted: plasma. Details: time < 24 hr, dose 3 mg/kg, route intravenous. Put shortly: as §3
Data set [20] in a line: Oral bioavailability in rat. To be noted: in vivo. The data set is classed as ADME, organism-based. Put shortly: as §2
A short description of data set [21]: Drug uptake in rat adipose tissue assessed as radioactivity of labeled compound. The format is ADME, tissue-based. To be noted: in vivo.
Data set [22] concerns the target Corticotropin-releasing factor receptor 1 (Rattus norvegicus, UniProt P35353). The data set can be described thus: Displacement of [125I]-sauvagine from rat CRF-1 receptor expressed in rat cortical membrane after 2 hrs by scintillation counting. The data set is classed as cell membranes. Put shortly:
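Displacement of [125I]-sauvagine binding from rat cortical membrane homogenate with increasing compound concentrations; Ki derived.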

Data set [23] deals with Rattus norvegicus. The experiment in a line: Decrease in restrained-stress induced ATCH release in plasma of Sprague-Dawley rat at 10 mg/kg, po pretreated with compound for 1 hr by radioimmunoassay. The format is functional, organism-based. Further details: dose 10 mg/kg. Put shortly:
(§5)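 Rats were dosed orally 1 h before a 10 min period of physical restraint, across a 1–30 mg/kg range. The read-out was plasma ACTH, compared against vehicle-treated stressed and unstressed rats.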

For data set [24], the system named is Rattus norvegicus. The data set can be described thus: Antihyperlocomotion activity in Wistar rat assessed as decrease in CRF-induced hyperlocomotion at 10 mg/kg, po administered 1 hr before CRF challenge measured after 1 hr. Further details: dose 10 mg/kg. The format is functional, organism-based. The method in brief: (§6)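 Oral dosing in rats 1 h before an ICV CRF challenge of 0.3 μg, across a 1–30 mg/kg range. The read-out was locomotor movement time, compared against TPGS-vehicle rats given CRF and rats given vehicle without CRF.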

Data set [25] deals with Rattus norvegicus. The data set can be described thus: Decrease in restrained-stress induced ATCH release in plasma of Sprague-Dawley rat at 3 mg/kg, po pretreated with compound for 1 hr by radioimmunoassay. The format is functional, organism-based. Details: dose 3 mg/kg. Put shortly:
as §5

Data set [26] concerns Rattus norvegicus. The experiment in a line: Ex vivo CRF-1 receptor occupancy in po dosed rat cortical homogenate assessed as inhibition of [I125]-sauvagine binding pretreated for 3 hrs. The format is functional, organism-based. The method in brief:
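Rats dosed orally at 1, 3 and 10 mg/kg; cortex taken at 3 h for ex vivo binding. Specific [125I]-sauvagine binding compared with vehicle-treated rats to give ex vivo ID50.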

Data set [27] concerns Rattus norvegicus. The data set can be described thus: Antihyperlocomotion activity in Wistar rat assessed as decrease in CRF-induced hyperlocomotion at 3 mg/kg, po administered 1 hr before CRF challenge measured after 1 hr. The format is functional, organism-based. Further details: dose 3 mg/kg. Put shortly: as §6

The values that follow come from ChEMBL document CHEMBL1806459, “Discovery of N-(1-ethylpropyl)-[3-methoxy-5-(2-methoxy-4-trifluoromethoxyphenyl)-6-methyl-pyrazin-2-yl]amine 59 (NGD 98-2): an orally active corticotropin releasing factor-1 (CRF-1) receptor antagonist” (J Med Chem, 2011).

≈ marks a conversion by molar mass, not a printed value. Calls of active or inactive are those of the source. The calls are words filed in the database; no cut-off is given here.

As usually defined, the bioavailability is the share of a dose that reaches the circulation, judged against a reference dose that is usually intravenous. In general, clearance refers to the volume of plasma or blood freed of the substance per unit of time. A low value points to a low capacity for elimination. In general, Ki refers to a dissociation constant, usually derived from enzyme kinetics or from competition with a known ligand. Read a low Ki as higher affinity. What is called half-life is the time in which the quantity being followed falls by half. The term Cmax denotes the maximum level reached in the sampled fluid or tissue. As usually defined, the Tmax is the time from dosing to the highest level. The AUC(0-t) is exposure summed from dosing to a finite time, without extrapolation to infinity. Read a low AUC(0-t) as low exposure. In general, CL/F refers to clearance divided by bioavailability, as obtained after extravascular dosing. As a reminder, the IC50 is the concentration that inhibits the measured activity by half.

Sequence of Corticotropin-releasing factor receptor 1 (Rattus norvegicus, UniProt P35353) (P35353 whole entry): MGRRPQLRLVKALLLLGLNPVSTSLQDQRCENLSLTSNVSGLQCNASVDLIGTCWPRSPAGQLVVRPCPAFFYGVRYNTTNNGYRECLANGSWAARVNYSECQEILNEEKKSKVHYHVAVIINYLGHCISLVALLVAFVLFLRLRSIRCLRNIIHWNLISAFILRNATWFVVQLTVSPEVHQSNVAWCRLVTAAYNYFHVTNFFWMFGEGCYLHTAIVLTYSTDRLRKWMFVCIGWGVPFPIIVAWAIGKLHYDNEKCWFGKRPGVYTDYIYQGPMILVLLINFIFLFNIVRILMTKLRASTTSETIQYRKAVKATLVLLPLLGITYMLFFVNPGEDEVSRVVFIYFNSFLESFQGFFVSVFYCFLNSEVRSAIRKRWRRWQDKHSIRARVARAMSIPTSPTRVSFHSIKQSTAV

In the case of `CCc1nc(-c2ccc(Cl)cc2Cl)c(CC)nc1NC(CC)CC`, the bioavailability in data set [1] and in [9] was 83% throughout. In the data set on Rattus norvegicus [2], this molecule had a Vdss of 6.5 L/kg. Further, the clearance in [3] is 16 mL/min/kg. The molecule also yielded a Ki in data set [4] of 4.1 nM. Moreover, the Kp in [5] and in data set [18] was 2.5 throughout. The half-life in data set [6] is 294 min; in data set [8] it was 294 min; in data set [12] it was 4.2 min; in data set [16], 17 min. Further, the Cmax in [7] and in [13] was 627 ng/mL throughout. Moreover, the time to peak (Tmax) in [10] and in data set [14] was 1.3 h throughout. Besides, the Vd in data set [11] was found to be 6.5 L/kg. The AUC(0-t) at 24 h in data set [15] and in data set [19] was 4310 ng·h/mL each time. The same molecule registered an apparent clearance (CL/F) in data set [17] of 16 mL/min/kg.

For `CCC(CC)Oc1c(C)nc(-c2c(OC)cc(Cl)cc2OC)nc1OC`, in [20], the bioavailability was 6%.

`CCC(CC)Nc1nc(C)c(-c2ccc(OC(F)(F)F)cc2O[14CH3])nc1OC`: the Drug uptake result in data set [21] is “Active”.

Consider `CCCN(CCC)c1cc(C)nc2c(-c3cnc(N(C)C)cc3C)c(C)nn12`, for which, in [22], the affinity corresponds to a Ki of 3.8 nM. Moreover, the result with Rattus norvegicus [23], in the data set on Rattus norvegicus [24], with Rattus norvegicus [25] and in the data set on Rattus norvegicus [27] was Active. In addition, in the data set with Rattus norvegicus [26], the IC50 came to 0.074 µg/mL (≈ 0.194 µM). The ED50 in the data set on Rattus norvegicus [26] (po, read-out: ID50 (the source's name)) came out at 7.2 mg/kg.
